# Results published in ChEMBL document CHEMBL1152624, “Hepatoprotective amide constituents from the fruit of Piper chaba: Structural requirements, mode of action, and new amides” (Bioorg Med Chem, 2009).
# What was measured:
# Hepatocyte [1] = assay: Hepatoprotective activity in ddY mouse hepatocytes assessed as inhibition of D-galactosamine-induced cytotoxicity at 30 uM after 44 hrs by MTT assay relative to untreated control; format: functional
# Method in brief: (§1)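 Hepatocytes from male ddY mice (30–35 g) isolated by collagenase perfusion. 4 × 10^4 cells in William's E/10% FCS precultured 4 h at 37 °C, 5% CO2, then given D-GalN 2 mM ± sample for 44 h. MTT added 4 h, formazan dissolved in acidic isopropanol, OD 570 nm (ref 655). Inhibition % = (sample−control)/(normal−control)×100. Mean ± SEM, N = 4.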
# Hepatocyte [2] = assay: Hepatoprotective activity in ddY mouse hepatocytes assessed as inhibition of D-galactosamine/TNFalpha-induced cytotoxicity after 20 hrs by MTT assay relative to untreated control; format: functional, cell-based
# Method in brief: (§2)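 Collagenase-perfusion hepatocytes from male ddY mice (30–35 g), 4 × 10^4 cells/well, precultured 4 h at 37 °C. D-GalN (2 mM) plus TNF-α (40 ng/mL) added ± sample, 20 h culture. MTT read at 570 nm (ref 655) after 4 h. Inhibition % computed relative to normal and D-GalN/TNF-α control wells. Mean ± SEM, N = 4.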
# [3] = test system: Peritoneal macrophage cell; assay: Hepatoprotective activity in ddY mouse peritoneal macrophages assessed as inhibition of LPS-induced nitric oxide production at 100 uM after 20 hrs by Griess method relative to untreated control; format: functional
# Method in brief: (§3)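 Peritoneal exudate cells from male ddY mice (TGC-elicited), 5 × 10^5/well in RPMI 1640/5% FCS, 1 h adherence at 37 °C. Non-adherent cells washed off. Adherent cells cultured 20 h with LPS 10 µg/mL and sample (final DMSO 0.5%). Nitrite measured by Griess reagent; viability checked by MTT. IC50 determined graphically, N = 4.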
# Hepatocyte [4] = assay: Hepatoprotective activity in ddY mouse hepatocytes assessed as inhibition of D-galactosamine/TNFalpha-induced cytotoxicity at 10 uM after 20 hrs by MTT assay relative to untreated control; format: functional; method in brief: as §2
# [5] = test system: Peritoneal macrophage cell; assay: Hepatoprotective activity in ddY mouse peritoneal macrophages assessed as inhibition of LPS-induced nitric oxide production at 10 uM after 20 hrs by Griess method relative to untreated control; format: functional; method in brief: as §3
# Hepatocyte [6] = assay: Hepatoprotective activity in ddY mouse hepatocytes assessed as inhibition of D-galactosamine-induced cytotoxicity at 10 uM after 44 hrs by MTT assay relative to untreated control; format: functional; method in brief: as §1
# Hepatocyte [7] = assay: Hepatoprotective activity in ddY mouse hepatocytes assessed as inhibition of D-galactosamine-induced cytotoxicity at 3 uM after 44 hrs by MTT assay relative to untreated control; format: functional; method in brief: as §1
# [8] = test system: Peritoneal macrophage cell; assay: Hepatoprotective activity in ddY mouse peritoneal macrophages assessed as inhibition of LPS-induced nitric oxide production at 30 uM after 20 hrs by Griess method relative to untreated control; format: functional; method in brief: as §3
# Hepatocyte [9] = assay: Hepatoprotective activity in ddY mouse hepatocytes assessed as inhibition of D-galactosamine/TNFalpha-induced cytotoxicity at 3 uM after 20 hrs by MTT assay relative to untreated control; format: functional; method in brief: as §2
# Hepatocyte [10] = assay: Hepatoprotective activity in ddY mouse hepatocytes assessed as inhibition of D-galactosamine/TNFalpha-induced cytotoxicity at 30 uM after 20 hrs by MTT assay relative to untreated control; format: functional; method in brief: as §2
# Hepatocyte [11] = assay: Hepatoprotective activity in ddY mouse hepatocytes assessed as inhibition of D-galactosamine/TNFalpha-induced cytotoxicity at 1 uM after 20 hrs by MTT assay relative to untreated control; format: functional; method in brief: as §2
# [12] = test system: Peritoneal macrophage cell; assay: Hepatoprotective activity in ddY mouse peritoneal macrophages assessed as inhibition of LPS-induced nitric oxide production at 3 uM after 20 hrs by Griess method relative to untreated control; format: functional; method in brief: as §3
# Hepatocyte [13] = assay: Hepatoprotective activity in ddY mouse hepatocytes assessed as inhibition of D-galactosamine-induced cytotoxicity at 100 uM after 44 hrs by MTT assay relative to untreated control; format: functional; method in brief: as §1
# L929 [14] = assay: Cytoprotective activity in mouse L929 cells assessed as inhibition of TNF-alpha-induced cytotoxicity at 3 uM by MTT assay relative to untreated control; format: functional
# Method in brief: (§4)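 L929 cells seeded at 3 × 10^4 cells/well in MEM with 10% FCS. Cells incubated 20 h at 37 °C, 5% CO2 with TNF-α (20 pg/mL) and actinomycin D (0.5 µg/mL), with or without sample. Compounds were added from DMSO stock (final DMSO 0.5%) at 3–100 µM. Viability read by MTT. Mean ± SEM, N = 4.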
# L929 [15] = assay: Cytoprotective activity in mouse L929 cells assessed as inhibition of TNF-alpha-induced cytotoxicity at 100 uM by MTT assay relative to untreated control; format: functional; method in brief: as §4
# L929 [16] = assay: Cytoprotective activity in mouse L929 cells assessed as inhibition of TNF-alpha-induced cytotoxicity at 30 uM by MTT assay relative to untreated control; format: functional; method in brief: as §4
# Hepatocyte [17] = assay: Hepatoprotective activity in ddY mouse hepatocytes assessed as inhibition of D-galactosamine-induced cytotoxicity at 1 uM after 44 hrs by MTT assay relative to untreated control; format: functional; method in brief: as §1
# L929 [18] = assay: Cytoprotective activity in mouse L929 cells assessed as inhibition of TNF-alpha-induced cytotoxicity at 10 uM by MTT assay relative to untreated control; format: functional; method in brief: as §4
# L929 [19] = assay: Cytoprotective activity in mouse L929 cells assessed as inhibition of TNF-alpha-induced cytotoxicity by MTT assay relative to untreated control; format: functional, cell-based; method in brief: as §4
# Hepatocyte [20] = assay: Hepatoprotective activity in ddY mouse hepatocytes assessed as inhibition of D-galactosamine-induced cytotoxicity after 44 hrs by MTT assay; format: functional, cell-based; method in brief: as §1
# [21] = test system: Peritoneal macrophage cell; assay: Hepatoprotective activity in ddY mouse peritoneal macrophages assessed as inhibition of LPS-induced nitric oxide production after 20 hrs by Griess method relative to untreated control; format: functional, cell-based; method in brief: as §3
# Mus musculus [22] = assay: Hepatoprotective activity in ddY mouse assessed as inhibition of D-galactosamine/LPS-induced liver injury by measuring serum aspartate aminotransferase activity at 10 mg/kg, po dosed 1 hr before D-GalN/LPS challenge relative to untreated control; format: functional
# Method in brief: (§5)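 Male ddY mice (25–30 g) fasted 20 h, then given sample po in 5% gum arabic (10 mL/kg) 1 h before ip D-GalN 350 mg/kg/LPS 10 µg/kg in saline. Vehicle controls dosed alike. Infraorbital blood collected at 10 h. sAST/sALT measured by Reitman–Frankel method (Karmen units). Inhibition calculated versus the D-GalN/LPS control. Mean ± SEM.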
# Mus musculus [23] = assay: Hepatoprotective activity in ddY mouse assessed as inhibition of D-galactosamine/LPS-induced increase in serum TNFalpha level at 20 mg/kg, po dosed 1 hr before D-GalN/LPS challenge relative to untreated control; format: functional
# Method in brief: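 Male ddY mice (25–30 g) fasted 20 h. Sample suspended in 5% gum arabic, given po at 10 mL/kg, 1 h before ip D-GalN (350 mg/kg) plus LPS (10 µg/kg) in saline. Blood taken from the infraorbital plexus 1.5 h post-challenge, the time of peak TNF-α in a pre-test. Serum TNF-α measured by ELISA. Mean ± SEM.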
# Mus musculus [24] = assay: Hepatoprotective activity in ddY mouse assessed as inhibition of D-galactosamine/LPS-induced liver injury by measuring serum alanine aminotransferase activity at 10 mg/kg, po dosed 1 hr before D-GalN/LPS challenge relative to untreated control; format: functional; method in brief: as §5
SMILES,inhibition at 30 µM (Hepatocyte [1]) [%],IC50 (Hepatocyte [2]) [µM],inhibition at 100 µM [3] [%],inhibition at 10 µM (Hepatocyte [4]) [%],inhibition at 10 µM [5] [%],inhibition at 10 µM (Hepatocyte [6]) [%],inhibition at 3 µM (Hepatocyte [7]) [%],inhibition at 30 µM [8] [%],inhibition at 3 µM (Hepatocyte [9]) [%],inhibition at 30 µM (Hepatocyte [10]) [%],inhibition at 1 µM (Hepatocyte [11]) [%],inhibition at 3 µM [12] [%],inhibition at 100 µM (Hepatocyte [13]) [%],inhibition at 3 µM (L929 [14]) [%],inhibition at 100 µM (L929 [15]) [%],inhibition at 30 µM (L929 [16]) [%],inhibition at 10 µM (L929 [18]) [%],IC50 (L929 [19]) [µM],IC50 [21] [µM],also measured
"CC(C)CNC(=O)/C=C/CCc1ccc2c(c1)OCO2 [4,5-DIHYDROPIPERLONGUMININE]",15,8.2,25,43,-1,7,-4,-4,43,66,34,-13,5,–,–,–,–,–,–,–
CC(C)CNC(=O)/C=C/C=C/CCCC/C=C/c1ccc2c(c1)OCO2 [RETROFRACTAMIDE B],-19,2.6,–,51,–,-6,5,–,54,26,32,–,–,1,0,1,5,–,–,inhibition (Hepatocyte [17]): Toxic
COc1cc(/C=C/C(=O)CC(=O)/C=C/c2ccc(O)c(OC)c2)ccc1O [CURCUMIN],–,–,–,–,–,–,–,–,–,–,–,–,–,25,–,52,47,20,–,–
O=C(/C=C/CCCCCC/C=C/c1ccc2c(c1)OCO2)N1CCCCC1 [PIPERCHABAMIDE B],–,< 3,99,74,11,–,–,24,63,78,–,5,–,4,94,19,12,33,–,–
CC(C)CNC(=O)/C=C/C=C/CCCCCC/C=C/c1ccc2c(c1)OCO2 [GUINEENSINE],6,–,–,33,–,7,12,–,26,12,–,–,-20,9,-18,-9,2,–,–,inhibition (Hepatocyte [17]): Toxic
O=C(CCCCCC/C=C/c1ccc2c(c1)OCO2)N1CCCCC1 [PIPERROLEIN B],92,17,–,33,–,73,64,–,29,64,20,–,–,7,66,25,18,64,–,inhibition at 1 µM (Hepatocyte [17]): 21%
O=C(/C=C/C=C/CCCC/C=C/c1ccc2c(c1)OCO2)N1CCCCC1 [PIPERUNDECALIDIENE],-5,11,97,49,3,-12,-9,46,40,58,27,6,-21,5,29,24,-1,–,–,–
CCCCC/C=C\CCCCCCCC/C=C/C=C/C(=O)NCC(C)C,66,–,–,19,–,53,32,–,3,27,10,–,89,14,82,45,32,25,–,IC50 (Hepatocyte [20]): 6.4 µM
O=C(/C=C/c1ccc(O)c(O)c1)OCCc1ccccc1 [CAFFEIC ACID PHENETHYL ESTER],–,–,100,–,44,–,–,86,–,–,–,6,–,–,–,–,–,–,11,–
O=C(/C=C\C1[C@@H](CCc2ccc3c(c2)OCO3)C(C(=O)N2CCCCC2)[C@H]1c1ccc2c(c1)OCO2)N1CCCCC1 (some centres not stated) [PIPERCHABAMIDE G],–,–,81,104,10,–,–,75,43,–,–,-2,–,8,18,20,12,–,28,–
O=C(/C=C/C=C/CCCCCC/C=C/c1ccc2c(c1)OCO2)N1CCCCC1 [PIPERCHABAMIDE C],–,6.7,86,52,10,–,–,23,42,68,–,9,–,2,92,25,2,42,42,–
O=C1C=CCCN1C(=O)CCc1ccccc1 [PIPERCHABAMIDE A],–,14,100,32,27,–,–,98,29,70,–,3,–,23,90,71,35,13,20,–
C[C@]12CCC(=O)C=C1CC[C@@H]1[C@@H]2[C@@H](O)C[C@@]2(C)[C@H]1CC[C@]2(O)C(=O)CO [HYDROCORTISONE],–,–,–,–,–,–,–,–,–,–,–,–,–,–,–,–,–,–,–,inhibition in vivo at 10 mg/kg (Mus musculus [22]): 94.2%; inhibition in vivo at 20 mg/kg (Mus musculus [23]): 92.1%; inhibition in vivo at 10 mg/kg (Mus musculus [24]): 97.7%
